Test results as given in ChEMBL document CHEMBL1770122, “Synthesis, antibacterial and antimycobacterial activities of some new 4-aryl/heteroaryl-2,6-dimethyl-3,5-bis-N-(aryl)-carbamoyl-1,4-dihydropyridines” (2011).
Converted amounts (≈) assume the structure as drawn. The source made the active and inactive calls. The calls are words filed in the database; no cut-off is given here.

Assays:
[1] = test system: Staphylococcus aureus; assay: Antimicrobial activity against Staphylococcus aureus NCIM 2079/ATCC 6538P at 12.5 ug/mL after 24 hrs by disc diffusion method; assay type: functional; settings: for zone of inhibition at 12.5 µg/mL: read-out: DIZ
Procedure, shortened: (§1)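 NCIM cultures were used. Test solutions in DMSO, diluted from a 1 mg mL-1 stock to 12.5, 25 or 50 µg mL-1, were loaded onto sterile 5 mm filter-paper discs and dried. Nutrient agar was spread with 100 µL of 24 h bacterial suspension (10^8 cells mL-1). Incubation was 37 ± 1 °C for 24 h, and inhibition-zone diameter was read. DMSO served as control, with tetracyclin and streptomycin (50 µg mL-1) discs as standards. Triplicate, averaged.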

[2] = test system: Proteus vulgaris; assay: Antimicrobial activity against Proteus vulgaris NCIM 2027/ATCC 13315 at 1000 ug/mL after 24 hrs by disc diffusion method; assay type: functional, organism-based
[3] = test system: Escherichia coli; assay: Antimicrobial activity against Escherichia coli NCIM 2068/ATCC 11105 at 12.5 ug/mL after 24 hrs by disc diffusion method; assay type: functional; settings: NCIM 2068/ATCC 11105, 24 h, read-out: DIZ; procedure, shortened: as §1
[4] = test system: Bacillus subtilis; assay: Antimicrobial activity against Bacillus subtilis NCIM 2063/ATCC 6633 at 50 ug/mL after 24 hrs by disc diffusion method; assay type: functional; settings: NCIM 2063/ATCC 6633, 24 h, read-out: DIZ; procedure, shortened: as §1
[5] = test system: Staphylococcus aureus; assay: Antimicrobial activity against methicillin-resistant Staphylococcus aureus at 1000 ug/mL after 24 hrs by disc diffusion method; assay type: functional; settings: for zone of inhibition at 1000 µg/mL: read-out: DIZ
Procedure, shortened: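 Disc diffusion on nutrient agar. Compound at 1 mg mL-1 (1000 µg mL-1) in DMSO was loaded onto 5 mm sterile filter-paper discs and dried. Plates were spread with 100 µL of a 24 h culture at 10^8 cells mL-1. Incubated at 37 ± 1 °C for 24 h; inhibition zone diameters recorded. DMSO control disc. Triplicate, averaged.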

[6] = test system: Proteus vulgaris; assay: Antimicrobial activity against Proteus vulgaris NCIM 2027/ATCC 13315 at 12.5 ug/mL after 24 hrs by disc diffusion method; assay type: functional; settings: NCIM 2027/ATCC 13315, 24 h, read-out: DIZ; procedure, shortened: as §1
[7] = test system: Bacillus subtilis; assay: Antimicrobial activity against Bacillus subtilis NCIM 2063/ATCC 6633 at 1000 ug/mL after 24 hrs by disc diffusion method; assay type: functional, organism-based
[8] = test system: Proteus vulgaris; assay: Antimicrobial activity against Proteus vulgaris NCIM 2027/ATCC 13315 at 25 ug/mL after 24 hrs by disc diffusion method; assay type: functional; settings: NCIM 2027/ATCC 13315, 24 h, read-out: DIZ; procedure, shortened: as §1
[9] = test system: Bacillus subtilis; assay: Antimicrobial activity against Bacillus subtilis NCIM 2063/ATCC 6633 at 12.5 ug/mL after 24 hrs by disc diffusion method; assay type: functional; settings: for zone of inhibition at 12.5 µg/mL: NCIM 2063/ATCC 6633, 24 h, read-out: DIZ; procedure, shortened: as §1
[10] = test system: Staphylococcus aureus; assay: Antimicrobial activity against methicillin-resistant Staphylococcus aureus at 25 ug/mL after 24 hrs by disc diffusion method; assay type: functional, organism-based
[11] = test system: Escherichia coli; assay: Antimicrobial activity against Escherichia coli NCIM 2068/ATCC 11105 at 1000 ug/mL after 24 hrs by disc diffusion method; assay type: functional, organism-based
[12] = test system: Bacillus subtilis; assay: Antimicrobial activity against Bacillus subtilis NCIM 2063/ATCC 6633 at 25 ug/mL after 24 hrs by disc diffusion method; assay type: functional; settings: NCIM 2063/ATCC 6633, 24 h, read-out: DIZ; procedure, shortened: as §1
[13] = test system: Staphylococcus aureus; assay: Antimicrobial activity against Staphylococcus aureus NCIM 2079/ATCC 6538P at 50 ug/mL after 24 hrs by disc diffusion method; assay type: functional; settings: read-out: DIZ; procedure, shortened: as §1
[14] = test system: Staphylococcus aureus; assay: Antimicrobial activity against Staphylococcus aureus NCIM 2079/ATCC 6538P at 25 ug/mL after 24 hrs by disc diffusion method; assay type: functional; settings: read-out: DIZ; procedure, shortened: as §1
[15] = test system: Proteus vulgaris; assay: Antimicrobial activity against Proteus vulgaris NCIM 2027/ATCC 13315 at 50 ug/mL after 24 hrs by disc diffusion method; assay type: functional; settings: NCIM 2027/ATCC 13315, 24 h, read-out: DIZ; procedure, shortened: as §1
[16] = test system: Escherichia coli; assay: Antimicrobial activity against Escherichia coli NCIM 2068/ATCC 11105 at 50 ug/mL after 24 hrs by disc diffusion method; assay type: functional; settings: NCIM 2068/ATCC 11105, 24 h, read-out: DIZ; procedure, shortened: as §1
[17] = test system: Mycobacterium tuberculosis; assay: Antimycobacterial activity against multidrug-susceptible Mycobacterium tuberculosis H37Rv ATCC 27294 after 4 weeks; assay type: functional; settings: H37Rv ATCC 27294, 672 h
Procedure, shortened: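 Lowenstein-Jensen proportion method. Drug at 6.25, 12.5, 25, 50 and 100 µg mL-1 in LJ medium slants, set overnight. Inoculated with 4 mg mL-1 suspension by 3 mm loop, 37 °C, 4 weeks. MIC is the lowest concentration fully inhibiting growth, by CFU versus medium, inoculated and DMSO controls. Three independent determinations.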

[18] = test system: Escherichia coli; assay: Antimicrobial activity against Escherichia coli NCIM 2068/ATCC 11105 at 25 ug/mL after 24 hrs by disc diffusion method; assay type: functional; settings: NCIM 2068/ATCC 11105, 24 h, read-out: DIZ; procedure, shortened: as §1
[19] = test system: Staphylococcus aureus; assay: Antimicrobial activity against methicillin-resistant Staphylococcus aureus at 50 ug/mL after 24 hrs by disc diffusion method; assay type: functional, organism-based
[20] = test system: Staphylococcus aureus; assay: Antimicrobial activity against Staphylococcus aureus NCIM 2079/ATCC 6538P at 1000 ug/mL after 24 hrs by disc diffusion method; assay type: functional, organism-based
[21] = test system: Staphylococcus aureus; assay: Antimicrobial activity against methicillin-resistant Staphylococcus aureus at 12.5 ug/mL after 24 hrs by disc diffusion method; assay type: functional, organism-based

SMILES | zone of inhibition at 12.5 µg/mL [1] | diameter of the inhibition zone (DIZ) [2] | zone of inhibition at 12.5 µg/mL [3] | zone of inhibition at 50 µg/mL [4] | zone of inhibition at 1000 µg/mL [5] | zone of inhibition at 12.5 µg/mL [6] | diameter of the inhibition zone (DIZ) [7] | zone of inhibition at 25 µg/mL [8] | diameter of the inhibition zone (DIZ) [10] | diameter of the inhibition zone (DIZ) [11] | zone of inhibition at 25 µg/mL [12] | zone of inhibition at 50 µg/mL [13] | zone of inhibition at 25 µg/mL [14] | zone of inhibition at 50 µg/mL [15] | zone of inhibition at 50 µg/mL [16] | MIC [17] | zone of inhibition at 25 µg/mL [18] | diameter of the inhibition zone (DIZ) [19] | diameter of the inhibition zone (DIZ) [20] | diameter of the inhibition zone (DIZ) [21] | other results
CC1=C(C(=O)Nc2ccc(C)cc2)C(c2ccc[nH]2)C(C(=O)Nc2ccc(C)cc2)=C(C)N1 | 9 mm | inactive | 14 mm | 13 mm | 10 mm | 10 mm | inactive | 14 mm | inactive | inactive | 11 mm | 12 mm | 11 mm | 18 mm | 22 mm | 12.5 µg/mL (≈ 28.4 µM) | 19 mm | inactive | inactive | inactive | zone of inhibition at 12.5 µg/mL [9]: 7 mm
CC1=C(C(=O)Nc2ccc(C)cc2)C(c2ccccn2)C(C(=O)Nc2ccc(C)cc2)=C(C)N1 | 8 mm | inactive | 8 mm | 12 mm |  | 9 mm | inactive | 12 mm | inactive | inactive | 10 mm | 12 mm | 10 mm | 16 mm | 14 mm | > 25 µg/mL | 10 mm | inactive | inactive | inactive | diameter of the inhibition zone (DIZ) [5]: inactive; zone of inhibition at 12.5 µg/mL [9]: 9 mm
CN[C@@H]1[C@H](O[C@H]2[C@H](O[C@H]3[C@H](O)[C@@H](O)[C@H](N=C(N)N)[C@@H](O)[C@@H]3N=C(N)N)O[C@@H](C)[C@]2(O)C=O)O[C@@H](CO)[C@H](O)[C@H]1O [STREPTOMYCIN] |  | inactive |  | 22 mm | 18 mm |  | inactive |  |  | inactive |  | 21 mm |  | 26 mm | 23 mm |  |  | inactive | inactive |  | 
CC1=C(C(=O)Nc2ccccc2C)C(c2ccccn2)C(C(=O)Nc2ccccc2C)=C(C)N1 |  | inactive | 14 mm | 10 mm | 8 mm | 10 mm | inactive | 12 mm | inactive | inactive | 8 mm | 15 mm | 12 mm | 16 mm | 19 mm | 25 µg/mL (≈ 55.2 µM) | 17 mm | inactive | inactive | inactive | diameter of the inhibition zone (DIZ) [1]: inactive; diameter of the inhibition zone (DIZ) [9]: inactive
